{"source": "ChEMBL document CHEMBL4257543", "about": "“Structural optimization and antibacterial evaluation of rhodomyrtosone B analogues against MRSA strains” (Medchemcomm, 2018)", "key": {"Staphylococcus aureus [1]": {"test_system": "Staphylococcus aureus", "experiment": "Antibacterial activity against methicillin-resistant Staphylococcus aureus JCSC 4788 by micro dilution susceptibility test", "type": "functional", "summary_of_the_method": "(§1)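 Microbroth dilution MIC in Mueller–Hinton broth following CLSI guidelines, vancomycin as positive control; resazurin added as visible growth indicator. Assays run at least in triplicate.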"}, "Staphylococcus aureus [2]": {"test_system": "Staphylococcus aureus", "experiment": "Antibacterial activity against Staphylococcus aureus ATCC 6538 by micro dilution susceptibility test", "type": "functional", "summary_of_the_method": "as §1"}, "Staphylococcus aureus [3]": {"test_system": "Staphylococcus aureus", "experiment": "Antibacterial activity against Staphylococcus aureus ATCC 29213 by micro dilution susceptibility test", "type": "functional", "summary_of_the_method": "as §1"}, "Staphylococcus aureus [4]": {"test_system": "Staphylococcus aureus", "experiment": "Antibacterial activity against methicillin-resistant Staphylococcus aureus JCSC 3063 by micro dilution susceptibility test", "type": "functional", "summary_of_the_method": "as §1"}, "Staphylococcus aureus [5]": {"test_system": "Staphylococcus aureus", "experiment": "Antibacterial activity against methicillin-resistant Staphylococcus aureus JCSC 4469 by micro dilution susceptibility test", "type": "functional", "summary_of_the_method": "as §1"}, "Staphylococcus aureus [6]": {"test_system": "Staphylococcus aureus", "experiment": "Antibacterial activity against methicillin-resistant Staphylococcus aureus JCSC 4744 by micro dilution susceptibility test", "type": "functional", "summary_of_the_method": "as §1"}, "Staphylococcus aureus [7]": {"test_system": "Staphylococcus aureus", "experiment": "Antibacterial activity against methicillin-resistant Staphylococcus aureus NCTC 10442 by micro dilution susceptibility test", "type": "functional", "summary_of_the_method": "as §1"}, "Staphylococcus aureus [8]": {"test_system": "Staphylococcus aureus", "experiment": "Antibacterial activity against methicillin-resistant Staphylococcus aureus N315 by micro dilution susceptibility test", "type": "functional", "summary_of_the_method": "as §1"}, "Staphylococcus aureus [9]": {"test_system": "Staphylococcus aureus", "experiment": "Antibacterial activity against methicillin-resistant Staphylococcus aureus 85/2082 by micro dilution susceptibility test", "type": "functional", "summary_of_the_method": "as §1"}, "Cutibacterium acnes": {"test_system": "Cutibacterium acnes", "experiment": "Antibacterial activity against Propionicibacterium acnes ATCC 6919 by micro dilution susceptibility test", "type": "functional", "summary_of_the_method": "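Microbroth dilution MIC in Mueller–Hinton broth following CLSI guidelines; […]; resazurin added as visible growth indicator; vancomycin positive control; at least triplicate.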"}, "Enterococcus faecalis": {"test_system": "Enterococcus faecalis", "experiment": "Antibacterial activity against Enterococcus faecalis ATCC 29212 by micro dilution susceptibility test", "type": "functional", "summary_of_the_method": "(§2)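 Microbroth dilution MIC in Mueller–Hinton broth following CLSI guidelines, with vancomycin as positive control; assays run at least in triplicate.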"}, "[10]": {"test_system": "Staphylococcus epidermidis", "experiment": "Antibacterial activity against Staphylococcus epidermidis ATCC 12228 by micro dilution susceptibility test", "type": "functional", "summary_of_the_method": "as §2"}, "Enterococcus faecium": {"test_system": "Enterococcus faecium", "experiment": "Antibacterial activity against vancomycin-resistant Enterococcus faecium by micro dilution susceptibility test", "type": "functional", "summary_of_the_method": "as §1"}, "Paenibacillus polymyxa": {"test_system": "Paenibacillus polymyxa", "experiment": "Antibacterial activity against Bacillus polymyxa ATCC 842 by micro dilution susceptibility test", "type": "functional", "summary_of_the_method": "as §2"}, "Escherichia coli": {"test_system": "Escherichia coli", "experiment": "Antibacterial activity against Escherichia coli ATCC 8739 by micro dilution susceptibility test", "type": "functional", "summary_of_the_method": "as §2"}, "Staphylococcus aureus [11]": {"test_system": "Staphylococcus aureus", "experiment": "Selectivity ratio of MIC for methicillin-resistant Staphylococcus aureus JCSC 2172 to MIC for methicillin-resistant Staphylococcus aureus JCSC 4788", "type": "functional"}, "Staphylococcus aureus [12]": {"test_system": "Staphylococcus aureus", "experiment": "Selectivity ratio of MIC for methicillin-resistant Staphylococcus aureus NCTC 10442 to MIC for methicillin-resistant Staphylococcus aureus JCSC 4788", "type": "functional"}, "[13]": {"experiment": "Selectivity ratio of MIC for methicillin-resistant Staphylococcus aureus N315 to MIC for methicillin-resistant Staphylococcus aureus JCSC 4788", "type": "functional"}, "[14]": {"experiment": "Selectivity ratio of MIC for vancomycin-resistant Enterococcus faecium to MIC for methicillin-resistant Staphylococcus aureus JCSC 4788", "type": "functional"}, "RAW264.7": {"test_system": "RAW264.7", "experiment": "Cytotoxicity against mouse RAW264.7 cells by MTT assay", "type": "cell-based", "summary_of_the_method": "(§3)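 MTT viability assay after 24 h exposure to compound at 1.5625–100 µg mL⁻¹; control cells received DMSO at 0.5% (highest test-well level); IC50 given as mean ± SD of at least triplicate runs.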"}, "MCF7": {"test_system": "MCF7", "experiment": "Cytotoxicity against human MCF7 cells by MTT assay", "type": "cell-based", "summary_of_the_method": "as §3"}, "[15]": {"experiment": "Selectivity ratio of IC50 for mouse RAW264.7 cells to MIC for methicillin-resistant Staphylococcus aureus JCSC 4788", "type": "toxicity", "summary_of_the_method": "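Ratio of 24 h MTT cytotoxicity IC50 (compound 1.5625–100 μg mL−1, 0.5% DMSO control) to MIC against MRSA JCSC 4788 from CLSI microbroth dilution in MHB; IC50 values expressed as mean ± SD.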"}, "Staphylococcus aureus [16]": {"test_system": "Staphylococcus aureus", "experiment": "Bactericidal activity against methicillin-resistant Staphylococcus aureus JCSC 4788 assessed as reduction in bacterial growth at 0.5 to 1 times MIC measured within 8 hrs by time kill assay relative to control", "type": "functional", "set-up": "scale not given: the % may be the effect or the level left", "summary_of_the_method": "(§4)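 Time-kill per CLSI: overnight MRSA JCSC 4788 adjusted in 0.85% NaCl to 10^6–10^7 CFU mL−1 and exposed to 0.5×, 1×, 2× and 4× MIC at 35 °C, vancomycin as comparator. Viable plate counts at 0.5, 2, 4, 8 and 24 h; two independent experiments.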"}, "Staphylococcus aureus [17]": {"test_system": "Staphylococcus aureus", "experiment": "Bactericidal activity against methicillin-resistant Staphylococcus aureus JCSC 4788 assessed as bacterial killing at 2 MIC measured within 2 hrs by time kill assay relative to control", "type": "functional", "summary_of_the_method": "as §4"}, "Staphylococcus aureus [18]": {"test_system": "Staphylococcus aureus", "experiment": "Bactericidal activity against methicillin-resistant Staphylococcus aureus JCSC 4788 assessed as reduction in colony forming units at 2 times MIC measured after 2 hrs by time kill assay relative to control", "type": "functional", "set-up": "scale not given: the % may be the effect or the level left", "summary_of_the_method": "as §4"}, "Staphylococcus aureus [19]": {"test_system": "Staphylococcus aureus", "experiment": "Induction of cytoplasmic membrane depolarization in methicillin-resistant Staphylococcus aureus JCSC 4788 at 0.5 to 2 times MIC measured within 1 min by Disc3(5) staining based fluorescence spectrophotometric method", "type": "functional, organism-based", "summary_of_the_method": "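Exponential-phase MRSA JCSC 4788 washed and set to OD620 0.1 in 5 mM HEPES pH 7. Cells loaded with 0.4 μM DiSC3(5) plus 100 mM KCl for 20 min at 37 °C with agitation. Compound added at 0.5–8× MIC and fluorescence followed at ex 660/em 670 nm; mean ± SD.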"}, "Staphylococcus aureus [20]": {"test_system": "Staphylococcus aureus", "experiment": "Induction of membrane disruption in methicillin-resistant Staphylococcus aureus JCSC 4788 assessed as increase in fluorescence intensity at MIC measured after 3 hrs by SYTOX green dye based fluorescence assay", "type": "functional, organism-based", "summary_of_the_method": "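Exponential-phase MRSA JCSC 4788 washed and set to OD620 0.4 in 0.85% NaCl, exposed to serial compound concentrations for 3 h, then 3 μM SYTOX Green for 20 min. Fluorescence read at ex 504/em 523 nm with melittin as positive control and vancomycin as comparator; mean ± SD, n = 3.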"}, "Staphylococcus aureus [21]": {"test_system": "Staphylococcus aureus", "experiment": "Antibacterial activity against methicillin-resistant Staphylococcus aureus JCSC 4788 in Balb/c mouse skin infection model assessed as reduction in skin ulcer formation at 40 ug administered as single dose via intradermal route measured 3 to 8 days post-infection", "type": "functional, organism-based", "summary_of_the_method": "(§5)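 Female BALB/c mice (18–20 g) injected intradermally in abdominal skin with 0.1 mL of MRSA JCSC 4788 (1×10^8 CFU) mixed with a single 40 μg dose in DMSO; DMSO-vehicle controls. Body weight and lesion size recorded daily for 11 days, ulcers imaged at 3 and 8 days; n = 6, mean ± SD.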"}, "Staphylococcus aureus [22]": {"test_system": "Staphylococcus aureus", "experiment": "Antibacterial activity against methicillin-resistant Staphylococcus aureus JCSC 4788 in Balb/c mouse skin infection model assessed as reduction in infection-induced morbidity by measuring increase in body weight at 40 ug administered as single dose via intradermal route measured daily for 11 days", "type": "functional, organism-based", "summary_of_the_method": "as §5"}, "Staphylococcus aureus [23]": {"test_system": "Staphylococcus aureus", "experiment": "Antibacterial activity against methicillin-resistant Staphylococcus aureus JCSC 4788 in Balb/c mouse skin infection model assessed as reduction in infection-induced morbidity by measuring decrease in wound size at 40 ug administered as single dose via intradermal route measured daily for 11 days", "type": "functional, organism-based", "summary_of_the_method": "as §5"}}, "note": "The source made the active and inactive calls. The rule behind the calls is not given here.", "data": [{"smiles": "CCCCCCCC(=O)c1c(O)cc(O)c2c1OC1=C(C(=O)C(C)(C)C(=O)C1(C)C)C2CC(C)C", "note": "(stereo not given)", "values": [{"measurement": "MIC", "setting": "Staphylococcus aureus [1]", "value": "0.25 to 0.5", "unit": "µg/mL"}, {"measurement": "MIC", "setting": "Staphylococcus aureus [2]", "value": 0.25, "unit": "µg/mL"}, {"measurement": "MIC", "setting": "Staphylococcus aureus [3]", "value": 0.5, "unit": "µg/mL"}, {"measurement": "MIC", "setting": "Staphylococcus aureus [4]", "value": 0.25, "unit": "µg/mL"}, {"measurement": "MIC", "setting": "Staphylococcus aureus [5]", "value": 0.25, "unit": "µg/mL"}, {"measurement": "MIC", "setting": "Staphylococcus aureus [6]", "value": 0.125, "unit": "µg/mL"}, {"measurement": "MIC", "setting": "Staphylococcus aureus [7]", "value": 0.5, "unit": "µg/mL"}, {"measurement": "MIC", "setting": "Staphylococcus aureus [8]", "value": 0.25, "unit": "µg/mL"}, {"measurement": "MIC", "setting": "Staphylococcus aureus [9]", "value": 0.25, "unit": "µg/mL"}, {"measurement": "MIC", "setting": "Cutibacterium acnes", "value": 0.25, "unit": "µg/mL"}, {"measurement": "MIC", "setting": "Enterococcus faecalis", "value": 0.25, "unit": "µg/mL"}, {"measurement": "MIC", "setting": "[10]", "value": 0.25, "unit": "µg/mL"}, {"measurement": "MIC", "setting": "Enterococcus faecium", "value": 2, "unit": "µg/mL"}, {"measurement": "MIC", "setting": "Paenibacillus polymyxa", "value": "> 32", "unit": "µg/mL"}, {"measurement": "MIC", "setting": "Escherichia coli", "value": "> 32", "unit": "µg/mL"}, {"measurement": "Selectivity ratio", "setting": "Staphylococcus aureus [11]", "value": "0.5 - 2"}, {"measurement": "Selectivity ratio", "setting": "Staphylococcus aureus [12]", "value": "0.5 - 2"}, {"measurement": "Selectivity ratio", "setting": "[13]", "value": "0.5 to 2"}, {"measurement": "Selectivity ratio", "setting": "[14]", "value": "0.5 to 2"}, {"measurement": "IC50", "setting": "RAW264.7", "value": 5.6, "unit": "µg/mL"}, {"measurement": "IC50", "setting": "MCF7", "value": 9.98, "unit": "µg/mL"}, {"measurement": "Selectivity ratio", "setting": "[15]", "value": 22.4}, {"measurement": "Activity", "setting": "Staphylococcus aureus [16]", "value": ">90", "unit": "%"}, {"measurement": "Activity", "setting": "Staphylococcus aureus [17]", "value": ">90", "unit": "%"}, {"measurement": "Activity", "setting": "Staphylococcus aureus [18]", "value": 99.9, "unit": "%"}, {"measurement": "Activity", "setting": "Staphylococcus aureus [19]", "value": "Active"}, {"measurement": "Activity", "setting": "Staphylococcus aureus [20]", "value": "Active"}, {"measurement": "Activity", "setting": "Staphylococcus aureus [21]", "value": "Active"}, {"measurement": "Activity", "setting": "Staphylococcus aureus [22]", "value": "Active"}, {"measurement": "Activity", "setting": "Staphylococcus aureus [23]", "value": "Active"}]}]}
